Laboratory results taken from ChEMBL document CHEMBL2331325, “Antioxidant lignans and chromone glycosides from Eurya japonica” (J Nat Prod, 2013).
pIC50: −log10 of the molar value.

Assays:
[1] = Cytotoxicity against mouse RAW264.7 cells assessed as cell viability at 20 ug/ml after 24 hrs by MTT assay; assay type: cell-based; settings: read-out: Activity
How it was run: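 Viability of RAW 264.7 cells measured by MTT after 24 h co-treatment with LPS (1000 ng/mL) and compound at 20 μg/mL. Compounds dissolved in DMSO and diluted in sterile PBS.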

[2] = system: Radical scavenging activity; assay: Antioxidant activity assessed as DPPH radical scavenging activity […]; assay type: functional
How it was run: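 Shaken in the dark at room temperature for 30 min, then absorbance read at 517 nm. Negative control without compound. ED50 taken as the concentration scavenging 50% of DPPH radicals.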

RAW264.7 [3] = assay: Inhibition of LPS-induced NO production in mouse RAW264.7 cells after 24 hrs at 20 ug/ml; assay type: functional; set-up: scale not given: the % may be the effect or the level left
RAW264.7 [4] = assay: Inhibition of LPS-induced NO production in mouse RAW264.7 cells after 24 hrs; assay type: functional, cell-based; settings: RAW264.7, 24 h

| SMILES | viability at 24 h, 20 ug/ml [1] [%] | ED50 [2] [µM] | Activity (RAW264.7 [3]) [%] | pIC50 (RAW264.7 [4]) |
| --- | --- | --- | --- | --- |
| O=c1c(O[C@@H]2OC[C@H](O)[C@H](O)[C@H]2O)coc2cc(O)cc(O)c12 | 106 | 133 | 38.07 |  |
| O=C1c2c(O)cc(O)cc2O[C@@H](c2ccc(O)c(O)c2)[C@@H]1O[C@@H]1O[C@H](CO)[C@@H](O)[C@H](O)[C@H]1O | 105 | 36.2 | 35.78 |  |
| O=C1c2c(O)cc(O)cc2O[C@H](c2ccc(O)c(O)c2)[C@H]1O[C@@H]1OC[C@@H](O)[C@H](O)[C@H]1O | 105 | 30.4 | 33.26 |  |
| O=C1O[C@H]2[C@H](O)[C@@H](O)[C@H](CO)O[C@@H]2c2c1cc(O)c(O)c2O |  | > 100 |  |  |
| C=C(C)[C@@H]1CC[C@]2(C(=O)O)CC[C@]3(C)[C@H](CC[C@@H]4[C@@]5(C)CC[C@H](O)C(C)(C)[C@@H]5CC[C@]43C)[C@@H]12 [BETULINIC ACID] | 60.3 | > 100 | 56.19 |  |
| O=C(/C=C/c1ccc(O)cc1)OC[C@H]1O[C@@H](OCCc2ccc(O)c(O)c2)[C@H](O)[C@@H](O)[C@@H]1O |  | 33 |  |  |
| COc1ccc(O[C@@H]2O[C@H](CO)[C@@H](O)[C@H](O)[C@H]2O)cc1OC |  | > 100 |  |  |
| O=C1c2c(O)cc(O)cc2O[C@H](c2ccc(O)c(O)c2)[C@H]1O[C@@H]1O[C@H](CO)[C@@H](O)[C@H](O)[C@H]1O | 101 | 33.5 | 35.55 |  |
| COc1cc(CO)cc(OC)c1O[C@@H]1O[C@H](CO)[C@@H](O)[C@H](O)[C@H]1O |  | > 100 |  |  |
| COc1cc(CCCO)cc(OC)c1O[C@@H]1O[C@H](CO)[C@@H](O)[C@H](O)[C@H]1O |  | > 100 |  |  |
| CC[C@H](CC[C@@H](C)[C@H]1CC[C@H]2[C@@H]3CC=C4C[C@@H](O[C@@H]5O[C@H](CO)[C@@H](O)[C@H](O)[C@H]5O)CC[C@]4(C)[C@H]3CC[C@]12C)C(C)C |  | > 100 |  |  |
| O=c1c(O)c(-c2ccc(O)c(O)c2)oc2cc(O)cc(O)c12 [QUERCETIN] |  |  |  | 5.89 |
| COc1cc2c(c(OC)c1O)[C@@H]1c3c(cc(OC)c(O)c3OC)OC[C@H](C2)[C@@H]1CO[C@@H]1O[C@H](CO)[C@@H](O)[C@H](O)[C@H]1O | 106 | 23.4 | 38.99 |  |
| COc1cc(CCO)cc(OC)c1O[C@@H]1O[C@H](CO)[C@@H](O)[C@H](O)[C@H]1O |  | > 100 |  |  |
| COc1cc2c(c(OC)c1O)[C@H]1c3c(cc(OC)c(O)c3OC)OC[C@@H](C2)[C@H]1CO[C@@H]1O[C@H](CO)[C@@H](O)[C@H](O)[C@H]1O | 110 | 24.7 | 40.37 |  |
| O=c1c(O[C@@H]2OC[C@@H](O)[C@H](O)[C@H]2O)coc2cc(O)cc(O)c12 | 102 | > 100 | 36.24 |  |
| O=c1c(O[C@@H]2O[C@H](CO)[C@@H](O)[C@H](O)[C@H]2O)coc2cc(O)cc(O)c12 | 105 | > 100 | 53.79 |  |
| COc1cc([C@@H]2c3c(cc(OC)c(O)c3OC)C[C@H](CO)[C@H]2CO[C@@H]2O[C@H](CO)[C@@H](O)[C@H](O)[C@H]2O)cc(OC)c1O | 104 | 26.6 | 38.76 |  |
| COc1cc(O[C@@H]2O[C@H](CO)[C@@H](O)[C@H](O)[C@H]2O)cc(O)c1OC |  | > 100 |  |  |
| COc1cc([C@H]2c3cc(O)c(OC)cc3C[C@@H](CO)[C@@H]2CO[C@@H]2O[C@@H](C)[C@H](O)[C@@H](O)[C@H]2O)ccc1O [AVICULIN] | 112 | 44.8 | 39.68 |  |
| O=C1c2c(O)cc(O)cc2O[C@@H](c2ccc(O)c(O)c2)[C@H]1O[C@@H]1OC[C@@H](O)[C@H](O)[C@H]1O | 102 | 26.5 | 36.7 |  |
| COc1cc([C@H]2c3c(cc(OC)c(O)c3OC)C[C@@H](CO[C@@H]3O[C@H](CO)[C@@H](O)[C@H](O)[C@H]3O)[C@@H]2CO)cc(OC)c1O | 101 | 37.6 | 39.22 |  |
| O=C1C=CC(O)(CCO[C@@H]2O[C@H](COC(=O)/C=C/c3ccc(O)cc3)[C@@H](O)[C@H](O)[C@H]2O)C=C1 |  | > 100 |  |  |
| Cc1c(C)c2c(c(C)c1O)CC[C@@](C)(CCC[C@H](C)CCC[C@H](C)CCCC(C)C)O2 |  | 27.2 |  |  |
| COc1cc(O[C@@H]2O[C@H](CO)[C@@H](O)[C@H](O)[C@H]2O)cc(OC)c1OC |  | > 100 |  |  |
| O=C1c2c(O)cc(O)cc2OC(c2ccc(O)c(O)c2)C1O[C@@H]1OC[C@@H](O)[C@H](O)[C@H]1O (single isomer, unassigned) | 107 | 25.2 | 37.84 |  |
| O=C1c2c(O)cc(O)cc2O[C@H](c2ccc(O)c(O)c2)[C@@H]1O[C@@H]1OC[C@@H](O)[C@H](O)[C@H]1O | 108 | 26.6 | 35.32 |  |
